From ChEMBL document CHEMBL1240422, “Design, synthesis and biological evaluation of 3,5-diaryl-isoxazoline/isoxazole-pyrrolobenzodiazepine conjugates as potential anticancer agents” (2010)
Structures can show the parent of a compound that is named as a salt. Activity calls are given as the source filed them. No cut-off for these calls is given here.

Tests used:
A2780 = experiment: Anticancer activity against human A2780 cells after 48 hrs by SRB assay; format: functional; details: A2780, 48 h
How it was run: (§1)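 Grown in RPMI 1640 with 10% FBS and 2 mM L-glutamine at 37 °C, 5% CO2. Seeded at densities set by doubling time, then preincubated 24 h. Continuous 48 h drug exposure at four concentrations (0.1, 1, 10, 100), triplicate wells. Fixed with cold TCA (final 10%) at 4 °C, 60 min. Stained with 0.4% SRB in 1% acetic acid, eluted with 10 mM Tris base, read at 540/690 nm. Percent growth versus control wells.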

KB = experiment: Anticancer activity against human KB cells after 48 hrs by SRB assay; format: functional; how it was run: as §1
ZR-75-1 = experiment: Anticancer activity against human ZR-75-1 cells after 48 hrs by SRB assay; format: functional; details: ZR-75-1, 48 h
How it was run: (§2)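 Cells grown in RPMI 1640 with 10% FBS and 2 mM L-glutamine, plated at densities set by doubling time, and preincubated 24 h at 37 °C, 5% CO2. Compounds were tested at four concentrations (0.1, 1, 10, 100) in triplicate wells with 48 h continuous exposure. Cells were fixed with cold TCA (10% final, 60 min, 4 °C) and stained with 0.4% SRB in 1% acetic acid (20 min, RT). Dye was eluted with 10 mM Trizma base and read at 540 nm (690 nm reference). Percent growth is relative to control wells, plate by plate.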

SiHa = experiment: Anticancer activity against human SiHa cells after 48 hrs by SRB assay; format: functional; how it was run: as §2
A-375 [1] = experiment: Cell cycle arrest in human A375 cells assessed as accumulation at S phase at 4 uM after 24 hrs using propidium iodide staining by FACS; format: functional
How it was run: (§3)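 Treated A375 cells (24 h) were harvested with trypsin-EDTA and fixed in ice-cold 70% ethanol (4 °C, 30 min). After a PBS wash, they were incubated with 1 mg/mL RNase A (37 °C, 30 min) and stained with propidium iodide solution containing trisodium citrate and Triton X-100. DNA content was measured by flow cytometry on 20,000 events. Controls were DMSO-treated.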

A-375 [2] = experiment: Cell cycle arrest in human A375 cells assessed as accumulation at G0/G1 phase at 4 uM after 24 hrs using propidium iodide staining by FACS; format: functional; how it was run: as §3
A-375 [3] = experiment: Cell cycle arrest in human A375 cells assessed as accumulation at G2/M phase at 4 uM after 24 hrs using propidium iodide staining by FACS; format: functional; how it was run: as §3
A-375 [4] = experiment: Induction of apoptosis in human A375 cells assessed as increase in PPAR protein level at 4 uM after 24 hrs by Western blotting; format: functional, cell-based
How it was run: (§4)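 A375 cells were treated for 24 h and lysed in ice-cold RIPA buffer (1% NP-40, 0.5% deoxycholate, 0.1% SDS, protease inhibitors). Protein was quantified by Bradford assay, and 30 µg/lane was run on 12% SDS-PAGE and transferred to PVDF. Membranes were blocked 2 h at RT in TBST with 5% blocker, incubated with primary antibody overnight at 4 °C, then with HRP secondary (1:2000, 1 h, RT). Detection was by chemiluminescence, with β-actin as loading control.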

A-375 [5] = experiment: Induction of apoptosis in human A375 cells assessed as reduction in CDK2 protein level at 4 uM after 24 hrs by Western blotting; format: functional, cell-based; how it was run: as §4
A-375 [6] = experiment: Induction of apoptosis in human A375 cells assessed as caspase3 activation at 4 uM after 24 hrs by fluorimetry; format: functional, cell-based
How it was run: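 Caspase-3 activity was measured by a fluorometric assay on lysates of treated and untreated A375 cells.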

Structure (SMILES) | GI50 (A2780) [nM] | GI50 (KB) [nM] | GI50 (ZR-75-1) [nM] | GI50 (SiHa) [nM] | Activity (A-375 [1]) [%] | Activity (A-375 [2]) [%] | Activity (A-375 [3]) [%] | Activity (A-375 [4]) | Activity (A-375 [5]) | Activity (A-375 [6])
COc1cc2c(cc1OCCCCOc1c(OC)cc(C3CC(c4cc(OC)c(OC)c(OC)c4)=NO3)cc1OC)N=C[C@@H]1CCCN1C2=O (some centres undefined) | 150 | 180 | 150 | 170 |  |  |  |  |  | 
COc1cc(C2=NOC(c3cc(OC)c(OC)c(OC)c3)C2)ccc1O (centres undefined) |  |  |  |  | 15.59 | 82.59 | 1.82 |  |  | 
COc1cc2c(cc1O)N=C[C@@H]1CCCN1C2=O | 140 | 170 |  | 170 | 10.62 | 88.05 | 1.33 |  |  | 
COc1cc2c(cc1OCCCCCOc1c(OC)cc(C3CC(c4cc(OC)c(OC)c(OC)c4)=NO3)cc1OC)N=C[C@@H]1CCCN1C2=O (some centres undefined) | 150 | 180 | 180 | 180 |  |  |  |  |  | 
COc1cc(C2=NOC(c3cc(OC)c(OC)c(OC)c3)C2)ccc1OCCCCCOc1cc2c(cc1OC)C(=O)N1CCC[C@H]1C=N2 (some centres undefined) | < 100 | < 100 | < 100 | < 100 | 6.4 | 92.45 | 1.15 | Active | Active | Active
COc1cc2c(cc1OCCCOc1c(OC)cc(-c3cc(-c4cc(OC)c(OC)c(OC)c4)on3)cc1OC)N=C[C@@H]1CCCN1C2=O | 130 | 150 | 180 | 150 |  |  |  |  |  | 
COc1cccc2c1C(=O)c1c(O)c3c(c(O)c1C2=O)C[C@@](O)(C(=O)CO)C[C@@H]3O[C@H]1C[C@H](N)[C@H](O)[C@H](C)O1 [DOXORUBICIN HYDROCHLORIDE] | < 100 | 160 | < 100 | 1900 |  |  |  |  |  | 
COc1ccc(C2CC(c3cc(OC)c(OC)c(OC)c3)=NO2)cc1OCCCOc1cc2c(cc1OC)C(=O)N1CCC[C@H]1C=N2 (some centres undefined) | 150 | 160 | 130 | 180 |  |  |  |  |  | 
COc1ccc(C2CC(c3cc(OC)c(OC)c(OC)c3)=NO2)cc1OCCCCCOc1cc2c(cc1OC)C(=O)N1CCC[C@H]1C=N2 (some centres undefined) | 140 | 160 | 120 | 160 |  |  |  |  |  | 

Continued, in another order:

GI50 (A2780) [nM] | GI50 (KB) [nM] | Structure (SMILES) | GI50 (ZR-75-1) [nM] | GI50 (SiHa) [nM] | Activity (A-375 [1]) [%] | Activity (A-375 [2]) [%] | Activity (A-375 [3]) [%] | Activity (A-375 [4]) | Activity (A-375 [5]) | Activity (A-375 [6])
140 | 160 | COc1cc2c(cc1OCCCCCOc1c(OC)cc(-c3cc(-c4cc(OC)c(OC)c(OC)c4)on3)cc1OC)N=C[C@@H]1CCCN1C2=O | 100 | 160 |  |  |  |  |  | 
150 | 170 | COc1ccc(-c2cc(-c3cc(OC)c(OC)c(OC)c3)on2)cc1OCCCOc1cc2c(cc1OC)C(=O)N1CCC[C@H]1C=N2 | 130 | 150 |  |  |  |  |  | 
140 | 150 | COc1ccc(-c2cc(-c3cc(OC)c(OC)c(OC)c3)on2)cc1OCCCCOc1cc2c(cc1OC)C(=O)N1CCC[C@H]1C=N2 | 100 | 150 |  |  |  |  |  | 
120 | 130 | COc1ccc(-c2cc(-c3cc(OC)c(OC)c(OC)c3)on2)cc1OCCCCCOc1cc2c(cc1OC)C(=O)N1CCC[C@H]1C=N2 | < 100 | 130 |  |  |  |  |  | 
